Assay results reported in publication PMC10262665 (Science (New York, N.Y.), 2023).
Blank lines part the entries; values can stand above or below the compound they belong to.

Assays:
Sestrin2 = target: T1, Sestrin2 (Homo sapiens, UniProt P58004); test: MIDAS protein-metabolite interaction screen; format: binding; conditions: significant PMI Q < 0.01
T1 sequence (P58004 1-480): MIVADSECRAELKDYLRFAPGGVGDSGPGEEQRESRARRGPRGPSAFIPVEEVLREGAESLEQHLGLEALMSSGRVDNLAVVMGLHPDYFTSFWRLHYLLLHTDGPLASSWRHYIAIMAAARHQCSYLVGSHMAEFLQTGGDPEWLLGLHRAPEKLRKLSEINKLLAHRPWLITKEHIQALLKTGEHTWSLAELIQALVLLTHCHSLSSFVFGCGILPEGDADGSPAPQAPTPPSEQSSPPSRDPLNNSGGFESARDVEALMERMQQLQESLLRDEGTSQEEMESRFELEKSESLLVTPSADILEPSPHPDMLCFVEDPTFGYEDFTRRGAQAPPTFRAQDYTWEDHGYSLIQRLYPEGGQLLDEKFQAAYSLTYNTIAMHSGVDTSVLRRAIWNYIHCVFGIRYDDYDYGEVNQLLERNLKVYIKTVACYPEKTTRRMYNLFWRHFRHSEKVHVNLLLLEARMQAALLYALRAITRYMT
Method in brief: (§1)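 Purified protein is separated from a defined metabolite library by a semipermeable dialysis membrane that passes metabolites but not protein, then incubated to relative equilibrium. Protein is denatured and removed. Metabolites in both chambers are quantified by flow injection analysis–MS, with methods optimized for each pool. The between-chamber fold change is normalized and corrected for nonspecific interactions.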

ENO1 = ENO1 (Homo sapiens, UniProt P06733); test: Differential scanning fluorimetry; format: binding; conditions: DSF, ENO1
Sequence of ENO1 (P06733 whole entry): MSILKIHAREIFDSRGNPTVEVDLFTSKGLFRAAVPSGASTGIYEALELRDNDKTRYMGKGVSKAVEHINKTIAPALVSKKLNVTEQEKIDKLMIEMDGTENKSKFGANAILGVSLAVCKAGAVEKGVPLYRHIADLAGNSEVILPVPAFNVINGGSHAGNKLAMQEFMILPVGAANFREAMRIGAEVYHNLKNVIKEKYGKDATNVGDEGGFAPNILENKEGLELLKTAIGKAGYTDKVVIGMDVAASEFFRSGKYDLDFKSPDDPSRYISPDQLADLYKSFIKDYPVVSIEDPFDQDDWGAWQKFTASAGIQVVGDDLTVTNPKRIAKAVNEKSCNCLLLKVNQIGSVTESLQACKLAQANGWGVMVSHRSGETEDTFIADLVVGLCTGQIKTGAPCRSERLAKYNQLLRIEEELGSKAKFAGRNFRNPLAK

ENO2 = ENO2 (Homo sapiens, UniProt P09104); test: Differential scanning fluorimetry; format: binding; conditions: DSF, ENO2
Sequence of ENO2 (P09104 whole entry): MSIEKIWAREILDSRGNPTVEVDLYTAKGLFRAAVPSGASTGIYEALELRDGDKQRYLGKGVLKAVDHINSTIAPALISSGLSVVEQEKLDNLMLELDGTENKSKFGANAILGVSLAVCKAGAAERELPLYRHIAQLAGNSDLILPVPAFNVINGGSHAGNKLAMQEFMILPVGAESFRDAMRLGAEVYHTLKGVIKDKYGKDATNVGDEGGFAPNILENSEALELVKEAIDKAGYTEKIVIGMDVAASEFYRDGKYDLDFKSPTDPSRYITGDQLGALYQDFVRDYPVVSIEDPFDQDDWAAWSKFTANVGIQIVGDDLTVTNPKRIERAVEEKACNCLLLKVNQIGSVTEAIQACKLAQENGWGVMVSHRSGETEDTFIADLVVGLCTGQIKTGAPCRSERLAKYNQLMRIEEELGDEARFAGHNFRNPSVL

PGAM2 = target: T2, PGAM2 (Homo sapiens, UniProt P15259); test: MIDAS protein-metabolite interaction screen; format: binding; conditions: significant PMI Q < 0.01
T2 sequence (P15259 1-253): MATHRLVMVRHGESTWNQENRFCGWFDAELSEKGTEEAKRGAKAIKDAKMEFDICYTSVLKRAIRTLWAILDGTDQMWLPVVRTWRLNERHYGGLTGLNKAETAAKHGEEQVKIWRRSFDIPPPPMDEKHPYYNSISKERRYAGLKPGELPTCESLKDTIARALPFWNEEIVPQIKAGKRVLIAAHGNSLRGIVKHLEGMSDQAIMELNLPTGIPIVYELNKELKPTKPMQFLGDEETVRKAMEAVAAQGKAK
Method in brief: as §1

LDHA [1] = target: T3, LDHA (Homo sapiens, UniProt P00338); test: MIDAS protein-metabolite interaction screen; format: binding; conditions: significant PMI Q < 0.01
Method in brief: as §1

LDHB = LDHB (Homo sapiens, UniProt P07195); test: MIDAS protein-metabolite interaction screen; format: binding; conditions: significant PMI Q < 0.01
Sequence of LDHB (P07195 whole entry): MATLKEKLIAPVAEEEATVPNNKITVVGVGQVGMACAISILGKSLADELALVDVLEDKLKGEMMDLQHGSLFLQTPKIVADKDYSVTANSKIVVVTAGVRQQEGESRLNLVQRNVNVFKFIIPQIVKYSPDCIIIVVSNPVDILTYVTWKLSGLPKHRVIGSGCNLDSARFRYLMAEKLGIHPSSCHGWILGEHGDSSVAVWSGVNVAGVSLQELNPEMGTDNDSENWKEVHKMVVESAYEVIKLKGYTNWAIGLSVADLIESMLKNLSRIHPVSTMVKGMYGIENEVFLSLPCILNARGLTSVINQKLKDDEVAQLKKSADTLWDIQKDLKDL
Method in brief: as §1

LDHA [2] = target: T3, LDHA; test: LDH enzyme activity assay; format: biochemical; conditions: for IC50: LDHA enzyme activity, acyl-CoAs; for inhibition of LDHA enzyme activity: in vitro
Method in brief: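 LDH isoform activity measured in vitro with test metabolites (adenosine nucleotides, CoA and acyl-CoAs) over a concentration range. IC50 is derived from the inhibition curves. Mode of inhibition is assessed against NAD and lactate.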

GAPDH = GAPDH (Homo sapiens, UniProt P04406); test: MIDAS protein-metabolite interaction screen; format: binding; conditions: significant PMI Q < 0.01
Sequence of GAPDH (P04406 whole entry): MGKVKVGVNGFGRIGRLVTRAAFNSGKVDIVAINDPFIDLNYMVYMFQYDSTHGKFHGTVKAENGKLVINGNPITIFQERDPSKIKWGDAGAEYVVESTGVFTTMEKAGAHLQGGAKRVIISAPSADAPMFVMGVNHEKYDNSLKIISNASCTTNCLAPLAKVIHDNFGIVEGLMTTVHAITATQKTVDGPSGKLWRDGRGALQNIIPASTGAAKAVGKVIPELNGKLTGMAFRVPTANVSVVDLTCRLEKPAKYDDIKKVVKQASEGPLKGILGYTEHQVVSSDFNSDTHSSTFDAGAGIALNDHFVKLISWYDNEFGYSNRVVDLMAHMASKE

MIDAS protein-metabolite interaction (Sestrin2): most enriched interactors
Compound: CC[C@H](C)[C@H](N)C(=O)O [isoleucine]

Kd (ENO1; read-out: apparent dissociation constant (Kd app)): 298 µM | Kd (ENO2; read-out: apparent dissociation constant (KD app)): 289 µM
Compound: O=C(O)[C@@H](CO)OP(=O)(O)O [2PG, 2-phosphoglycerate]

MIDAS protein-metabolite interaction (PGAM2): interacted
Compound: CCCCCC(=O)OCC(COP(=O)(O)OC1C(O)C(O)C(OP(=O)(O)O)C(OP(=O)(O)O)C1O)OC(=O)CCCCC (centres unmarked) [PIP2, phosphatidylinositol-4,5-bisphosphate C-6]

MIDAS protein-metabolite interaction (LDHA [1]): interactions | MIDAS protein-metabolite interaction (LDHB): interactions
Compound: NC(=O)C1=CN([C@@H]2O[C@H](COP(=O)(O)OP(=O)(O)OC[C@H]3O[C@@H](n4cnc5c(N)ncnc54)[C@H](O)[C@@H]3O)[C@@H](O)[C@H]2O)C=CC1 [NADH]

IC50 (LDHA [2]): ~1 µM
Compound: CCCCCCCCCCCCCCCCCCCC(=O)SCCNC(=O)CCNC(=O)[C@H](O)C(C)(C)COP(=O)(O)OP(=O)(O)OC[C@H]1O[C@@H](n2cnc3c(N)ncnc32)[C@H](O)[C@@H]1OP(=O)(O)O [C20:0-CoA, arachidoyl-CoA]

MIDAS protein-metabolite interaction (PGAM2): interacted
Compound: CCCCCC(=O)OCC(COP(=O)(O)OC1C(O)C(OP(=O)(O)O)C(OP(=O)(O)O)C(OP(=O)(O)O)C1O)OC(=O)CCCCC (centres unmarked) [PIP3, phosphatidylinositol-3,4,5-trisphosphate C-6]

IC50 (LDHA [2]): > 100 µM
Compound: CCCCCCCCCCCC(=O)SCCNC(=O)CCNC(=O)[C@H](O)C(C)(C)COP(=O)(O)OP(=O)(O)OC[C@H]1O[C@@H](n2cnc3c(N)ncnc32)[C@H](O)[C@@H]1OP(=O)(O)O [C12:0-CoA, lauroyl-CoA]

inhibition of LDHA enzyme activity (LDHA [2]): inhibited
Compound: CCCCCCCCCCCCCCC(C)(C)C(=O)SCCNC(=O)CCNC(=O)C(O)C(C)(C)COP(=O)(O)OP(=O)(O)OCC1OC(n2cnc3c(N)ncnc32)C(O)C1OP(=O)(O)O (centres unmarked) [DiMePal-CoA, reference compound]

Compound: Nc1ncnc2c1ncn2[C@@H]1O[C@@H]2COP(=O)(O)O[C@H]2[C@H]1O [cAMP, cyclic adenosine monophosphate]
MIDAS protein-metabolite interaction (GAPDH): interacted

thermal stabilization of protein upon ligand binding (ENO1): not | thermal stabilization of protein upon ligand binding (ENO2): not
Compound: N[C@@H](Cc1ccc(OP(=O)(O)O)cc1)C(=O)O [phosphotyrosine]

MIDAS protein-metabolite interaction (LDHA [1]): interactions | MIDAS protein-metabolite interaction (LDHB): interactions
Compound: NC(=O)c1ccc[n+]([C@@H]2O[C@H](COP(=O)([O-])O)[C@@H](O)[C@H]2O)c1 [nicotinamide mononucleotide]

MIDAS protein-metabolite interaction (Sestrin2): most enriched interactors
Compound: CSCC[C@H](N)C(=O)O [methionine]

IC50 (LDHA [2]): ~1 µM
Compound: CCCCCCCC/C=C\CCCCCCCC(=O)SCCNC(=O)CCNC(=O)[C@H](O)C(C)(C)COP(=O)(O)OP(=O)(O)OC[C@H]1O[C@@H](n2cnc3c(N)ncnc32)[C@H](O)[C@@H]1OP(=O)(O)O [C18:1-CoA, oleoyl-CoA]

thermal stabilization of protein upon ligand binding (ENO1): not | thermal stabilization of protein upon ligand binding (ENO2): not
Compound: phosphate

Compound: CN(CC(=O)O)C(=N)NP(=O)(O)O [creatine-phosphate]
MIDAS protein-metabolite interaction (GAPDH): interacted

inhibition of LDHA enzyme activity (LDHA [2]): Neither
Compound: CC(C)(COP(=O)(O)OP(=O)(O)OC[C@H]1O[C@@H](n2cnc3c(N)ncnc32)[C@H](O)[C@@H]1OP(=O)(O)O)[C@@H](O)C(=O)NCCC(=O)NCCS [CoA, coenzyme A]

thermal stabilization of protein upon ligand binding (ENO1): not | thermal stabilization of protein upon ligand binding (ENO2): not
Compound: N[C@@H](CO)C(=O)O [serine]

MIDAS protein-metabolite interaction (Sestrin2): most enriched interactors
Compound: CC(C)C[C@H](N)C(=O)O [leucine]

MIDAS protein-metabolite interaction (GAPDH): interacted
Compound: CC(C)(CO[P@@](=O)(O)O[P@@](=O)(O)OC[C@H]1O[C@@H](n2cnc3c(N)ncnc32)[C@H](O)[C@@H]1OP(=O)(O)O)[C@@H](O)C(=O)NCCC(=O)NCCSC(=O)CC(=O)O [malonyl-coenzyme A]

MIDAS protein-metabolite interaction (GAPDH): interacted
Compound: CC(O)(CC(=O)O)CC(=O)SCCNC(=O)CCNC(=O)[C@H](O)C(C)(C)COP(=O)(O)OP(=O)(O)OC[C@H]1O[C@@H](n2cnc3c(N)ncnc32)[C@H](O)[C@@H]1OP(=O)(O)O (some centres unmarked) [HMG-CoA, 3-hydroxy-3-methylglutaryl-CoA]
